Assays:
[1] = Cytotoxicity against human RPTEC assessed as reduction in cell viability incubated for 72 hrs under normoxic condition by SRB assay; format: toxicity, cell-based; details: RPTEC cells
Outline: (§1)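 Cells in DMEM with 2 mM L-glutamine, 10% FBS, penicillin and streptomycin at 37 °C, 5% CO2. Tumour cells (A498, DU-145) kept at hypoxia (1% O2); non-tumour cells (RPTEC, WPMY-1) at normoxia (20–21% O2). Seeded 2 × 10^4 cells/well, grown 12 h, then dosed 72 h at 0.20–100 μM (ten twofold steps, 0.5% DMSO). Fixed in cold 10% TCA, stained with 0.4% SRB, dye solubilised in 10 mM Tris, OD read at 540 nm. CC50 from non-linear regression.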

A498 = assay: Cytotoxicity against human A498 cells assessed as reduction in cell viability incubated for 72 hrs under hypoxic condition by SRB assay; format: functional; outline: as §1
DU-145 = assay: Cytotoxicity against human DU-145 cells assessed as reduction in cell viability incubated for 72 hrs under hypoxic condition by SRB assay; format: functional; outline: as §1
[2] = Cytotoxicity against human WPMY-1 cells assessed as reduction in cell viability incubated for 72 hrs under normoxic condition by SRB assay; format: toxicity, cell-based; outline: as §1
[3] = molecular target: T1, Peroxisome proliferator-activated receptor alpha (Homo sapiens, UniProt Q07869); assay: Agonist activity at GAL4-tagged PPARalpha in human WPMY-1 cells assessed as transcriptional activation incubated for 72 hrs under normoxic condition by luciferase assay; format: cell-based
T1 sequence (Q07869 whole entry): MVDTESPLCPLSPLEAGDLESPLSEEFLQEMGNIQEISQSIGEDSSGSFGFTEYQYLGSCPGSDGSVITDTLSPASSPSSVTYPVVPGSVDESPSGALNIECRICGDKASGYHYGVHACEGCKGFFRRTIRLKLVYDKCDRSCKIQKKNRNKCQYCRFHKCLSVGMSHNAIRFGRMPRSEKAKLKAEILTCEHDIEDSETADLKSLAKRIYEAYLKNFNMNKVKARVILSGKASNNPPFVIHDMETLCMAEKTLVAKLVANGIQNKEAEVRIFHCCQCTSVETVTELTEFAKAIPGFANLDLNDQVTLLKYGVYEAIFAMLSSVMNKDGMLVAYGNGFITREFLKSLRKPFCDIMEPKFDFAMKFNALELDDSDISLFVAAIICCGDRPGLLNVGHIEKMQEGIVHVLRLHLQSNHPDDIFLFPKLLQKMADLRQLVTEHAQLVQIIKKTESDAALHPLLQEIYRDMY

[4] = molecular target: T1, Peroxisome proliferator-activated receptor alpha; assay: Agonist activity at GAL4-tagged PPARalpha in human A498 cells assessed as transcriptional activation incubated for 72 hrs under hypoxic condition by luciferase assay; format: cell-based
[5] = molecular target: T1, Peroxisome proliferator-activated receptor alpha; assay: Agonist activity at GAL4-tagged PPARalpha in human RPTEC assessed as transcriptional activation incubated for 72 hrs under normoxic condition by luciferase assay; format: cell-based
[6] = molecular target: T1, Peroxisome proliferator-activated receptor alpha; assay: Agonist activity at GAL4-tagged PPARalpha in human DU-145 cells assessed as transcriptional activation incubated for 72 hrs under hypoxic condition by luciferase assay; format: cell-based

| EC50 [3] | EC50 [4] | EC50 [5] | EC50 [6] | Compound | CC50 at 72 h [1] | CC50 (A498) | CC50 (DU-145) | CC50 at 72 h [2] |
| --- | --- | --- | --- | --- | --- | --- | --- | --- |
|  |  |  |  | CCCCCc1nc(-c2cccnc2)no1 | 81.7 µM | 1.66 µM | 1.93 µM | 92.7 µM |
|  |  |  |  | Cc1cccc(Nc2cc(Cl)nc(CSC(=O)O)n2)c1C | 54.1 µM | 2.94 µM | 3.21 µM | 62.9 µM |
|  |  |  |  | C1=CC(c2nc(-c3cccnc3)no2)=CC1 | 66.7 µM | 1.37 µM | 1.63 µM | 78.6 µM |
|  |  |  |  | c1cncc(-c2noc(-c3nn[nH]n3)n2)c1 | 95.2 µM | 5.28 µM | 7.49 µM | 99.2 µM |
|  |  |  |  | c1cncc(-c2noc(-c3ccsc3)n2)c1 | 63.3 µM | 1.32 µM | 1.57 µM | 71.1 µM |
|  |  |  |  | c1cncc(-c2noc(-c3ncon3)n2)c1 | 67.5 µM | 3.76 µM | 3.43 µM | 77.7 µM |
|  |  |  |  | c1cncc(-c2noc(-c3nc[nH]n3)n2)c1 | 93.6 µM | 3.91 µM | 5.73 µM | 98.1 µM |
|  |  |  |  | c1cncc(-c2noc(-c3cc[nH]c3)n2)c1 | 92 µM | 2.52 µM | 3.97 µM | 96.9 µM |
|  |  |  |  | C1=C(c2nc(-c3cccnc3)no2)CCC1 | 68.4 µM | 1.39 µM | 1.68 µM | 81.3 µM |
|  |  |  |  | c1cncc(-c2noc(-c3ncsn3)n2)c1 | 45.5 µM | 2.2 µM | 2.79 µM | 53.7 µM |
|  |  |  |  | Cn1ccc(-c2nc(-c3cccnc3)no2)c1 | 87.2 µM | 2.01 µM | 3.46 µM | 91.8 µM |
|  |  |  |  | Cn1nnc(-c2nc(-c3cccnc3)no2)n1 | 89 µM | 3.42 µM | 5.14 µM | 93.4 µM |
|  |  |  |  | c1cncc(-c2noc(-c3nnon3)n2)c1 | 61.2 µM | 2.64 µM | 2.63 µM | 70.1 µM |
|  |  |  |  | c1cncc(-c2noc(-c3nnsn3)n2)c1 | 38.7 µM | 1.21 µM | 1.45 µM | 46.7 µM |
| 0.73 µM | 0.47 µM | 0.21 µM | 1.5 µM | C1=CC(c2nc(-c3cccnc3)no2)CC1 (stereo unspecified) | 74.8 µM | 1.53 µM | 1.81 µM | 88 µM |
|  |  |  |  | c1cncc(-c2noc(C3CCCC3)n2)c1 | 84.4 µM | 1.79 µM | 2.81 µM | 96.4 µM |
|  |  |  |  | Cn1cnc(-c2nc(-c3cccnc3)no2)n1 | 90.9 µM | 4.83 µM | 6.82 µM | 94.9 µM |
|  |  |  |  | c1cncc(-c2noc(-c3ccoc3)n2)c1 | 54.8 µM | 1.52 µM | 1.83 µM | 62.5 µM |
